Compound activity from PubChem BioAssay.
A selection: hits, their analogues and other compounds. The true share with any hit is near 2.9%.
ADAM17 inh – ADAM17 inhibitors, primary screen, biochemical, QFRET | Disintegrin and metalloproteinase domain-containing protein 17 (Homo sapiens), P78536 | recombinant ADAM17, EDANS/DABCYL FRET peptide cleavage | inhibition, % at 6.95 µM | hit rate 0.83% among 370,000 | AID 720648, 2013;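 active means inhibition above the mean of compounds lying between control limits plus 3 SD, set per campaign, cut at about 8.5% in these data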
Target sequence (P78536 215-824 limits assumed): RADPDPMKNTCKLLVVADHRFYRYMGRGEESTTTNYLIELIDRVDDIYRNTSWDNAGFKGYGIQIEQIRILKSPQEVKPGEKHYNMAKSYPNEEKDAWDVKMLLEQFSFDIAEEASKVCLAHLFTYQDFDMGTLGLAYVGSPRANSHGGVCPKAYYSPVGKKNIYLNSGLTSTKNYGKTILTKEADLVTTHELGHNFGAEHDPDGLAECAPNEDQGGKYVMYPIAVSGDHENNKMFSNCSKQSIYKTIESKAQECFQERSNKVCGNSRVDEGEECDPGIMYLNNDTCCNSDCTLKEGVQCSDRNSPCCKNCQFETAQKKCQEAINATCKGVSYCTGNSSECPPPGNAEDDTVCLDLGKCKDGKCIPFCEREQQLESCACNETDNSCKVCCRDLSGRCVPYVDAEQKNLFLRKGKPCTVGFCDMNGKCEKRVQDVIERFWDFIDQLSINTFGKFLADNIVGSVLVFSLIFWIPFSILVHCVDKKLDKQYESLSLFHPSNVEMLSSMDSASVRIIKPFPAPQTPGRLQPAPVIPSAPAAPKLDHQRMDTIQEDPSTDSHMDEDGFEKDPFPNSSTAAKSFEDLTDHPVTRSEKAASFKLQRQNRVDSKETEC
CaV13 FRET inh – Disruptors of the CACNA1D IQ motif to Ca2+-dependent inactivation inhibitor domain association, primary screening, Förster resonance energy transfer in intact living …; inhibition, % at 12.3 µM; hit rate 0.098% among 340,000; AID 743397; HEK cells, CFP/YFP FRET ICDI-IQ, plate reader, 10 min; percent FRET-ratio fall versus neutral wells;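 active means mean replicate inhibition of at least 30% and at least 1% of replicates passing that level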
ADAM10 inh – human ADAM10 inhibitors, primary screen, biochemical, QFRET, HTS. AID 720582, 2013. Disintegrin and metalloproteinase domain-containing protein 10 (Homo sapiens), O14672. inhibition, % at 7 µM. recombinant ADAM10, EDANS/DABCYL FRET peptide cleavage, 3 h. hit rate 0.62% among 370,000;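 active means inhibition above a per-campaign cutoff equal to the mean of compounds falling between control-based bounds plus 3 SD, cut at about 20% in these data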
CendR NRP1 mod – modulators of CendR peptide binding to NRP-1, primary screen, biochemical, fluorescence polarization, uHTS | FAM-RPARPAR peptide binding to NRP-1 | inhibition, % at 25 µM | hit rate 0.85% among 360,000 | AID 602438, 2012;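 active means inhibition or corrected inhibition above about 18%, plus a signal ratio from 0.5 to 1.5, limit read from the data, passing the limit was not always enough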
FAS TE block – FAS thioesterase domain inhibitors, primary screen, biochemical, fluorescence intensity, uHTS. inhibition, % at 15 µM. recombinant FAS-TE, OMFH fluorogenic substrate, fluorescence endpoint. Fatty acid synthase (Homo sapiens), P49327. AID 602261, 2012. hit rate 0.67% among 360,000;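 active means compounds whose normalised, plate-corrected inhibition of enzyme fluorescence in the single-dose primary screen is 50% or more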
Arr AP2 block – inhibitors of beta-arrestin/AP2 binding, primary screen, biochemical, GPCR trafficking, flow cytometry; hit rate 0.31% among 340,000; AID 504490, 2011; FITC-arrestin peptide / GST-AP2 beads; AP2 beta2 appendage carries R879A mutation; inhibition, % at 10 µM;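 active means inhibition above a set limit, near 3 SD of compounds lacking own fluorescence, cut at about 54% in these data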
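System: GST-AP2 R879A glutathione beads. Medium: PBS with 0.05% Tween 20 and 0.1% BSA. Also added: FITC-arrestin peptide, 50 nM. Incubation: 12 min plus 1 h, RT. Measured by: high-throughput flow cytometry of beads, ex 488, em 535 nm. Evaluation: percent drop in bead-associated FITC signal.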
ADAM10 confirm – human ADAM10 inhibitors, confirmation, biochemical, QFRET, triplicate | shares compounds with ADAM10 inh | ADAM10 QFRET peptide cleavage, EDANS fluorescence | inhibition, % at 6.95 µM | hit rate 1% among 2,100 | AID 743208, 2013;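 active means inhibition above about 20% chosen separately for each screening run, limit read from the data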
ADAM17 counter – ADAM17 inhibitors, counter-screen for ADAM10 exosite inhibitor project, biochemical, QFRET, high throughput; inhibition, % at 6.95 µM; hit rate 0.5% among 2,100; AID 743214, 2013; shares compounds with ADAM10 inh; ADAM17 QFRET peptide cleavage, EDANS fluorescence;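 active means mean triplicate inhibition above the solvent-only control wells' mean plus 3 SD, cut at about 12% in these data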
ADAM10 ctr – ADAM10 inhibitors, counter-screen for ADAM17 exosite inhibitor project, biochemical, FRET, human ADAM10; hit rate 47% among 2,900; AID 743256, 2014; inhibition, % at 6.95 µM; recombinant ADAM10, EDANS/DABCYL FRET peptide cleavage, 3 h; shares compounds with ADAM17 inh;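 active means mean inhibition over the triplicate runs exceeds the activity threshold set in the earlier primary screen, cut at about 20% in these data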
ADAM17 confirm – ADAM17 inhibitors, hit retest, confirmation, biochemical, QFRET peptide cleavage. shares compounds with ADAM17 inh. recombinant ADAM17, EDANS/DABCYL QFRET peptide cleavage. inhibition, % at 6.95 µM. hit rate 65% among 2,900. AID 743257, 2014;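 active means mean inhibition across replicates above the hit cutoff set in the primary screen, cut at about 8.5% in these data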
Each line names hits and unclear results; the compound was inactive in the other large screens (follow-up assays come after a bar, where shown).

Cc1cccc(NS(=O)(=O)c2ccc(C3CCCCC3)cc2)c1	ADAM17 inh 16.2, ADAM10 inh 32.0 | ADAM10 confirm inactive | ADAM17 counter inactive | ADAM10 ctr 24.5 | ADAM17 confirm 14.8
O=C(NCc1ccc(OC(F)(F)F)cc1)C1CC(c2c(Cl)cccc2Cl)=NO1 (centres undefined)	ADAM17 inh 9.5, ADAM10 inh 20.8 | ADAM10 confirm inactive | ADAM17 counter inactive | ADAM10 ctr 23.9 | ADAM17 confirm 13.4
CCn1ncc(Br)c1C(=O)Nc1ccn(C23CC4CC(CC(C4)C2)C3)n1	none
Cc1ccc2c(c1)-n1c(nc3cc(C)ccc3c1=O)C(Cc1ccccc1)NC2=O (centres undefined)	ADAM17 inh 17, ADAM10 inh 21 (no result: CendR NRP1 mod, FAS TE block, Arr AP2 block) | ADAM10 confirm inactive | ADAM17 counter inactive | ADAM10 ctr inactive | ADAM17 confirm inactive
CC(=O)c1cc(-c2ccc(Cl)c(C(F)(F)F)c2)c(=O)n2c1CCC2	none (no result: CaV13 FRET inh, CendR NRP1 mod, FAS TE block, Arr AP2 block)
COc1ccc(C(C(=O)NC2CCCCC2)N(C(=O)c2sc(C)nc2C)c2ccccc2C)cc1 (centres undefined)	ADAM17 inh 9.6, ADAM10 inh 19.8 (no result: CaV13 FRET inh) | ADAM10 confirm inactive | ADAM17 counter inactive | ADAM10 ctr inactive | ADAM17 confirm inactive
COc1ccc(NC(=O)COC(=O)CCCOc2ccc(Cl)cc2Cl)cc1	ADAM17 inh 10.0, ADAM10 inh 23.8 | ADAM10 confirm inactive | ADAM17 counter inactive | ADAM10 ctr inactive | ADAM17 confirm inactive
CCOC(=O)C1(Cc2ccccc2C)CCCN(C(=O)c2ccc(C(C)=O)s2)C1 (centres undefined)	none (no result: Arr AP2 block)
O=C(CN1CCN(C(C(=O)Nc2ccc(F)cc2)c2ccccc2)CC1)NC1CC1 (centres undefined)	none
COc1ccc2c(c1)C1C=CCC1C(c1cc3c(cc1Br)OCO3)N2 (centres undefined)	ADAM17 inh 9.1, ADAM10 inh 22.2 | ADAM10 confirm inactive | ADAM17 counter inactive | ADAM10 ctr inactive | ADAM17 confirm inactive
CCC(=O)Nc1nnc(C)s1	ADAM17 inh 12 (no result: CaV13 FRET inh) | ADAM10 ctr inactive | ADAM17 confirm inactive
COc1ccc(C2(c3ccc(OC)cc3)NC(=O)N(CC(=O)Nc3cc(C)ccc3OC)C2=O)cc1	ADAM17 inh 9.3, ADAM10 inh 22 | ADAM10 confirm inactive | ADAM17 counter inactive | ADAM10 ctr 33 | ADAM17 confirm 16
O=C(NC(Cc1c[nH]c2ccccc12)C(=O)Nc1ccc(OC(F)(F)F)cc1)c1cccs1 (centres undefined)	ADAM17 inh 11.6, ADAM10 inh 25.4 | ADAM10 confirm inactive | ADAM17 counter inactive | ADAM10 ctr 58.7 | ADAM17 confirm 29.5
O=C(OCCOc1cccc(Cl)c1)C1CCN(S(=O)(=O)c2ccccc2)CC1	ADAM17 inh 8.6, ADAM10 inh 21.3 | ADAM10 confirm inactive | ADAM17 counter inactive | ADAM10 ctr 21.2 | ADAM17 confirm 10.9
O=C(c1ccc([N+](=O)[O-])cc1)N(c1ccccn1)c1ccccn1	none
N#Cc1nc(COc2ccc(Cl)cc2)oc1N1CCN(Cc2ccccc2)CC1	ADAM17 inh 8.6, ADAM10 inh 21.9 | ADAM10 confirm inactive | ADAM17 counter inactive | ADAM10 ctr 25.8 | ADAM17 confirm 16.4
COc1cc(C(O)c2nc(/C=C/c3ccccc3)cs2)ccc1F (centres undefined)	ADAM17 inh 17, ADAM10 inh 42 (no result: Arr AP2 block) | ADAM10 confirm inactive | ADAM17 counter inactive | ADAM10 ctr 22 | ADAM17 confirm 11
CC(OC(=O)c1ccc(NS(=O)(=O)c2cccs2)cc1)C(=O)N(C)C1CCCCC1 (centres undefined)	none
COc1ccc(C(C)(C)C)cc1NC(=O)Nc1ccc2c(c1)OCO2	ADAM17 inh 10.1, ADAM10 inh 23.5 | ADAM10 confirm inactive | ADAM17 counter inactive | ADAM10 ctr 41.3 | ADAM17 confirm 24.2
O=C(Cc1ccc2ccccc2c1)NC(Cc1ccccc1)C(=O)O (centres undefined)	none
CCn1c2ccccc2c2cc(NC(=O)COC(=O)c3cc(Cl)cc(Cl)c3)ccc21	none (no result: CaV13 FRET inh, CendR NRP1 mod, FAS TE block, Arr AP2 block)
Cc1ccc(C2=NNC(=O)C(P(=O)(c3ccccc3)c3ccccc3)C2)cc1 (centres undefined)	ADAM17 inh 9.4 | ADAM10 ctr inactive | ADAM17 confirm inactive
O=C(CSc1nnc(-c2cnccn2)n1-c1ccccc1)Nc1ccc2cn[nH]c2c1	none (no result: CaV13 FRET inh, CendR NRP1 mod, FAS TE block, Arr AP2 block)
CCCCNC(=O)C[C@H]1C(=O)N(CCCOC)C2=CCCCC[C@]21C(=O)OC	none (no result: CaV13 FRET inh, CendR NRP1 mod, FAS TE block, Arr AP2 block)
